Screening results: PubChem, Sanford-Burnham Center for Chemical Genomics
bIAP act: intestinal alkaline phosphatase (bovine) activation | 200,000 compounds, 0.17% hits | activation factor at 20 µM | purified bovine IAP, CDP-star luminescence, 30 min; hits give high values; fold of DMSO-control signal, blank-subtracted;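 active means activation factor of 2 or more at 20 µM, a signal rise over negative controls twice the positive control's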
hIAP inh: blocks human intestinal alkaline phosphatase. P09923. purified IAP, CDP-Star luminescence, 30 min. inhibition, % at 10 µM. 330,000 compounds, 0.12% hits. AID 2544;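 active means inhibition reaching a set limit with compound at 10 µM in the primary screen, cut at about 35% in these data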;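 further: plate controls were DMSO wells with enzyme for no effect and no-enzyme buffer wells for full effect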
Target sequence (P09923 whole entry, looked up): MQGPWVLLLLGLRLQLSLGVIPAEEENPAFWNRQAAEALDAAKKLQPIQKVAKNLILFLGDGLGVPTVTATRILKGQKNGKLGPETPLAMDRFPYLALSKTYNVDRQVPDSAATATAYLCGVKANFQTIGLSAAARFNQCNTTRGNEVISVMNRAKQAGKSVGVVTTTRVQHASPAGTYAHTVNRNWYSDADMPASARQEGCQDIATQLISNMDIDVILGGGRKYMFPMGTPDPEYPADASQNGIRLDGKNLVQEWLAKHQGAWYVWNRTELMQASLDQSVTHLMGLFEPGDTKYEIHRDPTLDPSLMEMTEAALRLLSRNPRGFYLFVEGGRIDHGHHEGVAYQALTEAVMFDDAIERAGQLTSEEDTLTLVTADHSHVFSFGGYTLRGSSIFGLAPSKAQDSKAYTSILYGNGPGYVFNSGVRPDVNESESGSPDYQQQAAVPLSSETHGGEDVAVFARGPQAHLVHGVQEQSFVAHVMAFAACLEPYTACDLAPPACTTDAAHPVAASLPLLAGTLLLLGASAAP
bIAP inhibitor: intestinal alkaline phosphatase (bovine) inhibition; 190,000 tested, under 10 active; inhibition, % at 20 µM; purified bovine IAP, CDP-star luminescence, 30 min;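 active means over 50% inhibition of intestinal alkaline phosphatase at 20 µM in the single-dose screen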
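Incubation: 30 min reaction at room temperature / Material: purified bovine intestinal alkaline phosphatase (IAP) enzyme / Input: enzyme at 1/65,000,000 dilution / Dosing: 20 µM single dose / Signal: CDP-star luminescence signal / Reagent: CDP-star chemiluminescent phosphatase substrate, 30 µM final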
mIAP block: mouse IAP inhibition | purified mouse IAP, CDP-Star luminescence, 30 min | inhibition, % at 10 µM | 330,000 compounds, 0.2% hits | AID 2806;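 active means inhibition of at least 40% at 10 µM in the primary screen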;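 further: plate controls were DMSO with enzyme for no effect and no enzyme wells for full effect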
mIAP activ: increases mouse intestinal alkaline phosphatase activity | muIAP, CDP-Star luminescence, 30 min; hits give high values; 1 = vehicle-only enzyme signal, 0 = enzyme-free wells | activation factor at 10 µM | 330,000 compounds, 0.24% hits | AID 2805;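 active means activation factor of at least 2 at 20 µM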
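System: mouse IAP enzyme. Reagent: CDP-Star chemiluminescent phosphatase substrate. Benchmarks: DMSO wells, no-enzyme wells. Times: 30 min enzyme-substrate-compound incubation at room temperature. Detection: luminescence from enzymatic CDP-Star hydrolysis. Doses: test compounds delivered from DMSO solution.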
hIAP activ: human IAP activation | P09923 | activation factor at 10 µM | purified human IAP, CDP-Star luminescence, 30 min; hits give high values; 1 = vehicle-only enzyme, 0 = enzyme-free background | 330,000 compounds, 0.16% hits;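 active means activation factor of the enzyme at least 2-fold when tested at 20 µM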
hIAP act conf: human IAP activation confirmation | purified IAP, CDP-Star luminescence, 30 min; hits give low values | shares compounds with hIAP activ | 880 compounds, 10% hits | AID 434926 | activation (%Activity, negative = activation), % at 8.3 µM;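 active means at least twofold enzyme activation in any of six single-dose repeats, which the averaged readout prints as negative percent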
mIAP inh confirm: mouse IAP inhibition confirmation; shares compounds with mIAP block; purified mouse IAP, CDP-Star luminescence, 30 min; inhibition, % at 10 µM; 11,000 compounds, 4.7% hits; AID 434971;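 active means inhibition of at least 40% at 10 µM in either of the two replicates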;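 further: plate controls were DMSO wells with enzyme for no effect and buffer wells lacking enzyme for full effect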
* marks the source's active call; other numbers are inactive results; i = inactive; . = no result shown. Rows were chosen to be rich in hits. Some 0.79% of all compounds tested hit in one or more screens of this group.

SMILES	bIAP act	hIAP inh	bIAP inhibitor	mIAP block	mIAP activ	hIAP activ	mIAP inh confirm	others
CN1CC(C(=O)c2ccc(Cl)cc2)C(c2ccccc2F)C1 (configuration not stated)	1	-7.2	0.2	42.3*	0.577	1.07	.
O=C(NC(=O)c1c(F)cccc1F)Nc1cc(Cl)c(F)c(Cl)c1F	.	-12.9	.	-2.6	1.03	1.13	.
CN1C(=O)/C(=C/C=C/c2ccco2)C(=O)NC1=S	.	6.4	.	65.7*	0.343	0.936	61.5*
COc1ccc(OC)c(N2C(=O)/C(=C/c3ccco3)C(=O)NC2=S)c1	.	3.6	.	41.9*	0.581	0.964	58.1*
COc1ccc(Cl)cc1C(=O)C1CCCN(Cc2cnc(C)s2)C1 (configuration not stated)	1	-0.3	-3.5	10.7	0.893	1	.
C[C@]12CCC3C(CC[C@H]4C[C@@H](O)CC[C@]34C)C1C[C@@H](Br)[C@H]2O (some centres not stated)	.	12.5	.	-4.4	1.04	0.875	.
NC(N)=Nc1ccc2[nH]c3c(c2c1)C[C@@]1(O)[C@H]2Cc4ccc(O)c5c4[C@@]1(CCN2CC1CC1)C3O5 (some centres not stated)	.	6.2	.	0.9	0.991	0.938	.
Oc1ccc(C[C@H]2NCCc3cc(O)c(O)cc32)cc1O	.	17.1	.	62.6*	0.374	0.829	76.3*
Cc1cccc(N2C(=O)NC(=O)/C(=C\C=C\c3ccco3)C2=O)c1	.	2.1	.	45.2*	0.548	0.979	52.7*
O=C1NC(=O)N(c2ccc3c(c2)OCO3)C(=O)/C1=C/c1cccs1	1	6.4	2.9	72.4*	0.276	0.936	76.5*
N#Cc1c(/N=C/c2c(O)n(Cc3ccco3)c(=O)[nH]c2=O)sc2c1CCCC2	1	8.7	0.0	63.9*	0.361	0.913	71.5*
O=C1NC(=S)N(c2ccc(F)cc2)C(=O)/C1=C/c1ccco1	.	9.5	.	46.7*	0.533	0.905	60.2*
COC(C)(C)CCCC(C)C/C=C/C(C)=C/C(=O)OC(C)C (configuration not stated)	.	7.0	.	4.4	0.956	0.93	.
CCN1C(=O)/C(=C\c2ccc([N+](=O)[O-])s2)C(=O)NC1=S	0.5	.	46.1	.	.	.	.
CCOC(=O)N(C)c1ccc(C(O)(C(=O)OC)C(F)(F)F)cc1 (configuration not stated)	2.1*	-8.8	-106.2	-5.1	1.05	1.09	.
Cc1ccc(N2C(=O)/C(=C/c3ccc(CN(CCC#N)S(C)(=O)=O)o3)C(=O)NC2=S)cc1C	1.1	9.2	-7.0	42.7*	0.573	0.908	46.1*
O=C1NC(=O)N(Cc2ccco2)C(=O)/C1=C/C=C/c1ccco1	.	3.8	.	71.9*	0.281	0.962	74.9*
c1ccc2[nH]c(CCNC3CCCCC3)nc2c1	2.2*	1.5	-120.5	3.6	0.964	0.985	.
O=C1NC(=O)N(c2ccc3c(c2)OCO3)C(=O)/C1=C/c1ccc(N2CCCC2)o1	1	29.2	4.5	55.5*	0.445	0.708	.
O=C1NC(=O)N(c2ccccc2)C(=O)/C1=C/C=C/c1ccco1	.	0.2	.	28.3	0.717	0.998	.
O=C1NC(=O)N(Cc2ccccc2)C(=O)/C1=C\C=C\c1ccco1	1	-8.6	4.6	37.2	0.628	1.09	.
O=c1[nH]c(=O)n(Cc2ccco2)c(O)c1C=NCc1cccs1	0.9	1.8	12.6	10.3	0.897	0.982	.
Cc1ccc(N2C(=O)NC(=O)/C(=C\C=C\c3ccco3)C2=O)cc1	.	-2.3	.	36.0	0.64	1.02	.
COc1ccc(C(=O)C2CN(C)CC2c2ccc(Cl)cc2)cc1 (configuration not stated)	1	-1.9	4.5	-6.1	1.06	1.02	.
Cc1cc(O)c2c3c(c(=O)oc2c1)CCC(C)C3 (configuration not stated)	.	14.7	.	-3.6	1.04	0.853	.
SMILES	bIAP act	hIAP inh	bIAP inhibitor	mIAP block	mIAP activ	hIAP activ	mIAP inh confirm	others
O=c1[nH]c(=S)n(Cc2ccco2)c(O)c1C=NCc1cccs1	1.1	-5.6	-12.4	61.2*	0.388	1.06	.
CCCCCCOc1ccc(CN2CCN(CCO)CC2)cc1	1.1	5.0	-5.5	2.3	0.977	0.95	.
C=CCN1C(=O)/C(=C/c2ccc(Br)s2)C(=O)NC1=S	.	-11.4	.	42.8*	0.572	1.11	52.8*
CCCCOc1ccc(CN2CCN(CCO)CC2)cc1	1	36.6*	1.3	2.8	0.972	0.634	.	hIAP act conf=-21.9
CC(=O)OC1=CC[C@H]2[C@@H]3CC[C@H]4C[C@H](OC(C)=O)[C@@H](OC(C)=O)C[C@]4(C)[C@H]3CC[C@]12C	.	-2.7	.	8.1	0.919	1.03	.
COC(=O)C1=C(c2ccc(OC)c(OC)c2)C[C@@H]2CC[C@H]1N2C(=O)N1CCCCC1	.	-6.2	.	-10.1	1.1	1.06	.
O=c1[nH]c(=O)n(-c2ccc(Br)cc2)c(O)c1C=NC(CO)(CO)CO	.	49.6*	.	-6.2	1.06	0.504	.	hIAP act conf=2.4
C[C@H](NC(=O)N1C[C@H]2C[C@@H](C1)c1cccc(=O)n1C2)C(=O)Nc1ccccc1F	.	0.1	.	-2.3	1.02	0.999	.
Clc1ccc(C(c2ccc(Cl)cc2)n2cc[n+](CC(OCc3ccc(Cl)cc3Cl)c3ccc(Cl)cc3Cl)c2)cc1 (configuration not stated)	.	-28.2	.	i	16.8*	1.28	i
CCCCn1c(=O)c(C(=O)Nc2nnc(C(C)C)s2)c(O)c2ccccc21	1.2	-0.6	-15.5	11.1	0.889	1.01	.
